Reference: ChEMBL document CHEMBL1781909, “Potent mGluR5 antagonists: pyridyl and thiazolyl-ethynyl-3,5-disubstituted-phenyl series” (Bioorg Med Chem Lett, 2011)

Columns and labels:
[1] = biological target: T1, Metabotropic glutamate receptor 5 (Rattus norvegicus, UniProt P31424); experiment: Antagonist activity at rat mGluR5 expressed in human HEK-293 cells assessed as inhibition of glutamate-induced intracellular calcium mobilization; format: functional, cell-based, HEK293
[2] = biological target: T1, Metabotropic glutamate receptor 5; experiment: Displacement of [3H]methoxy-PEPY from rat mGluR5 expressed in human HEK-293 cells by liquid scintillation counting; format: cell-based, HEK293
Method in brief: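 Membranes from stable rat mGluR5-HEK293A cells (10 µg/well) incubated with 2 nM [3H]methoxy-PEPY in 50 mM Tris/0.9% NaCl, pH 7.4, with or without compound, 1 h at room temperature with shaking. Filtered on GF/B, washed three times, counted by liquid scintillation. Ki derived from fitted IC50; three experiments in duplicate.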

[3] = Octanol-phosphate buffer partition coefficient, log D of the compound at pH 7.4; format: physicochemical
Method in brief: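 Log D measured as partition of the [123I]-labelled compound between octanol and phosphate buffer pH 7.4.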

Rattus norvegicus = experiment: Analgesic activity in ip dosed rat post-operative pain model; format: functional

T1 sequence (P31424 whole entry): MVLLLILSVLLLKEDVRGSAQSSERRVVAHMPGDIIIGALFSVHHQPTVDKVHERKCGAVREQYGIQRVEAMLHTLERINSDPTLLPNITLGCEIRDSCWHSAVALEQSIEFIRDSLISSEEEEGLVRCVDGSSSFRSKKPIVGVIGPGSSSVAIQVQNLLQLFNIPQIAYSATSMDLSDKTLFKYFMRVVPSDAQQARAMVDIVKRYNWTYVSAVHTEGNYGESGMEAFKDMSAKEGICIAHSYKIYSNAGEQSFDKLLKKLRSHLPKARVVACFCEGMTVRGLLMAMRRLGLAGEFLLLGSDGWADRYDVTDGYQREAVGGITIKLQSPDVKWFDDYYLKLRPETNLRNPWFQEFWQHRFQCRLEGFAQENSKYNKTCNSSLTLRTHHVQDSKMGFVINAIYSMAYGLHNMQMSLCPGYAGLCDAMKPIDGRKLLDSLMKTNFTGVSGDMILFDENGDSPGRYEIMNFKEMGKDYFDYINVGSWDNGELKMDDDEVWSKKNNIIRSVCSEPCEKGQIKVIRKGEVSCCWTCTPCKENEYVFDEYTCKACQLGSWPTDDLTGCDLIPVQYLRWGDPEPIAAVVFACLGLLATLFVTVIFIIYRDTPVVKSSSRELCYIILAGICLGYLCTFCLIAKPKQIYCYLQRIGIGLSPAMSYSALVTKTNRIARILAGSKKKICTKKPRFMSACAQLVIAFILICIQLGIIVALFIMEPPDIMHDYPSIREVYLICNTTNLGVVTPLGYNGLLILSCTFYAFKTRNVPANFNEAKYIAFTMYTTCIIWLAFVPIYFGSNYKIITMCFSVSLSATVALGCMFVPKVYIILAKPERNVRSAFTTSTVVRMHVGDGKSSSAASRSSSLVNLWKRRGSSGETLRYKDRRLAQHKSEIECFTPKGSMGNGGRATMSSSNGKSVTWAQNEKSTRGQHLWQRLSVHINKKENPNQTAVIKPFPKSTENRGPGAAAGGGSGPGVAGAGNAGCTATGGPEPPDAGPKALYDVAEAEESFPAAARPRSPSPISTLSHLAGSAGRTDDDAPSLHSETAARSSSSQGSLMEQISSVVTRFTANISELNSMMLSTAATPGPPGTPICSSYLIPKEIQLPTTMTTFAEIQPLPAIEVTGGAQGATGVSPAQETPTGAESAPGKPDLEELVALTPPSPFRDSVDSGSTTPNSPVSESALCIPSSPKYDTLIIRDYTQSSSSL

IC50 [1] [nM]	Ki [2] [nM]	Compound	also measured
2.63	0.36	Cc1nc(C#Cc2cc(C#N)cc([N+](=O)[O-])c2)cs1	–
0.73	0.93	Cc1nc(C#Cc2cc(Br)cc([N+](=O)[O-])c2)cs1	–
0.66	–	N#Cc1cc(I)cc(C#Cc2ccccn2)c1	–
1.61	0.127	Cc1nc(C#Cc2cc(Cl)cc(C#N)c2)cs1	–
1.06	0.106	Cc1nc(C#Cc2cc(Br)cc(C#N)c2)cs1	–
1.05	2.14	Cc1nc(C#Cc2cc(I)cc(C#N)c2)cs1	–
0.61	0.3	Cc1nc(C#Cc2cc(F)cc([N+](=O)[O-])c2)cs1	–
1.75	1.84	Cc1nc(C#Cc2cc(I)cc([N+](=O)[O-])c2)cs1	–
1.11	1.06	Cc1nc(C#Cc2cc(F)cc(Br)c2)cs1	–
1.45	0.69	Cc1nc(C#Cc2cc(Br)cc(Br)c2)cs1	–
3.68	–	Cc1cccc(C#Cc2cc(C#N)cc([N+](=O)[O-])c2)n1	–
0.63	–	Cc1cccc(C#Cc2cc(Br)cc([N+](=O)[O-])c2)n1	–
1.22	–	Cc1cccc(C#Cc2cc(Cl)cc(C#N)c2)n1	–
1.22	–	Cc1cccc(C#Cc2cc(F)cc(C#N)c2)n1	–
0.71	–	Cc1cccc(C#Cc2cc(I)cc(C#N)c2)n1	–
2.64	–	Cc1ccc(C#Cc2cc(C#N)cc([N+](=O)[O-])c2)nc1	–
7.36	–	Cc1ccc(C#Cc2cc(Br)cc([N+](=O)[O-])c2)nc1	–
1.22	–	Cc1ccc(C#Cc2cc(Cl)cc(C#N)c2)nc1	–
0.32	–	Cc1ccc(C#Cc2cc(F)cc(C#N)c2)nc1	–
1.02	–	Cc1ccc(C#Cc2cc(Br)cc(C#N)c2)nc1	–
1.32	–	N#Cc1cc(C#Cc2ccccn2)cc([N+](=O)[O-])c1	–
0.39	–	O=[N+]([O-])c1cc(Br)cc(C#Cc2ccccn2)c1	–
1.03	–	N#Cc1cc(Cl)cc(C#Cc2ccccn2)c1	–
0.66	–	O=[N+]([O-])c1cc(F)cc(C#Cc2ccccn2)c1	–
2.09	–	O=[N+]([O-])c1cc(I)cc(C#Cc2ccccn2)c1	–
–	–	Cc1cccc(C#Cc2cc([123I])cc(C#N)c2)n1	logD [3]: 2.3
1.89	0.36	Cc1nc(C#Cc2cc(F)cc(C#N)c2)cs1	–
–	–	Cc1cccc(C#Cc2ccccc2)n1	ED50 (Rattus norvegicus): 15 mg/kg
